What was measured:
[1] = molecular target: T1, Mitogen-activated protein kinase kinase kinase 12 (Homo sapiens, UniProt Q12852); test: Inhibition of doxycycline inducible human DLK transfected in HEK293 cells assessed as JNK phosphorylation after […] by Hoechst-33342 staining-based assay; type: cell-based
T1 sequence (Q12852 whole entry): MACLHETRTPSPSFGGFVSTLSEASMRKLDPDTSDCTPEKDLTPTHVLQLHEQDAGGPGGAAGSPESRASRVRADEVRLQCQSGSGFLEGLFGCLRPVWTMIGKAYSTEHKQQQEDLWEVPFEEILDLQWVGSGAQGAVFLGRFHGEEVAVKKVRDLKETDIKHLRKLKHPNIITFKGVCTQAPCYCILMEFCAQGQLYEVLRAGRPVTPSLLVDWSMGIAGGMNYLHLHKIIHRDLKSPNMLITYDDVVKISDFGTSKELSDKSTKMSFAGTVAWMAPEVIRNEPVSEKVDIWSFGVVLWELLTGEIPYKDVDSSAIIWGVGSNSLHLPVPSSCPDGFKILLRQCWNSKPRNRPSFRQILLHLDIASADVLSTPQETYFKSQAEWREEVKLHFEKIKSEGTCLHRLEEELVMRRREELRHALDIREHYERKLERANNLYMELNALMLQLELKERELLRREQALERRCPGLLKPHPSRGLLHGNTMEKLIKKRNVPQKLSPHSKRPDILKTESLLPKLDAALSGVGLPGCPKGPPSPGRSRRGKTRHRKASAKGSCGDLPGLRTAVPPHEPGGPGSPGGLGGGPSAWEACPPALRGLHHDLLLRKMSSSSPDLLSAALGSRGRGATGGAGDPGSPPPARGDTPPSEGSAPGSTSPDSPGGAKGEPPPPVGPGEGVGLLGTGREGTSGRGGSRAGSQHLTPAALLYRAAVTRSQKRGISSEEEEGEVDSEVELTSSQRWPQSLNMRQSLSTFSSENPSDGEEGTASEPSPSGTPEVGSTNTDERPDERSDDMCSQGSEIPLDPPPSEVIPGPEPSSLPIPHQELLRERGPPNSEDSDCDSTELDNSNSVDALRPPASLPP

[2] = molecular target: Serine/threonine-protein kinase DCLK2 (Homo sapiens) (UniProt Q8N568); test: Inhibition of full length recombinant GST-tagged human DCAMKL2 expressed in baculovirus expression system at 1 uM by FRET assay relative to control
Sequence of Serine/threonine-protein kinase DCLK2 (Homo sapiens) (Q8N568 whole entry, the tested form may be a part): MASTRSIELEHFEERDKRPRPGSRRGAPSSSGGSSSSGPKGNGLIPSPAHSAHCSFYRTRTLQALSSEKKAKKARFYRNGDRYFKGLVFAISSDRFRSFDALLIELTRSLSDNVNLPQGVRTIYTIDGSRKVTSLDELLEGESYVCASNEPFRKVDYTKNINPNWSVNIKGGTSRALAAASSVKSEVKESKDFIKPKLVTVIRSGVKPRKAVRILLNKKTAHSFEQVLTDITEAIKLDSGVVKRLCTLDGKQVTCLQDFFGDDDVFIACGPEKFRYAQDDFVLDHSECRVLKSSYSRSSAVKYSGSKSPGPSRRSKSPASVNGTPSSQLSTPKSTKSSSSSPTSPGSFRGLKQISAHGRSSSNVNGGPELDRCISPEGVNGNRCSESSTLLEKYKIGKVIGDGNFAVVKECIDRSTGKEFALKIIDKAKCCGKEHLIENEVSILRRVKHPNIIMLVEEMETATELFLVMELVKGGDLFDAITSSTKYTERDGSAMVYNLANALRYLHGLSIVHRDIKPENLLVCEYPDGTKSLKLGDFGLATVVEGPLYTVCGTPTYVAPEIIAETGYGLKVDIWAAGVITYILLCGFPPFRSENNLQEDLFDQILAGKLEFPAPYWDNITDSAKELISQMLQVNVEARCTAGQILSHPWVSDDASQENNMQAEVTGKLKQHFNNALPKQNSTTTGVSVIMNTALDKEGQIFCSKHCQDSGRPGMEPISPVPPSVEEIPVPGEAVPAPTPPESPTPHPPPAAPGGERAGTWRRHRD

[3] = molecular target: Mitogen-activated protein kinase kinase kinase 8 (Homo sapiens) (UniProt P41279); test: Inhibition of recombinant GST-tagged human Cot catalytic domain (30 to 397 residues) expressed in baculovirus expression system at 1 uM by FRET assay relative to control
Sequence of Mitogen-activated protein kinase kinase kinase 8 (Homo sapiens) (P41279 whole entry, the tested form may be a part): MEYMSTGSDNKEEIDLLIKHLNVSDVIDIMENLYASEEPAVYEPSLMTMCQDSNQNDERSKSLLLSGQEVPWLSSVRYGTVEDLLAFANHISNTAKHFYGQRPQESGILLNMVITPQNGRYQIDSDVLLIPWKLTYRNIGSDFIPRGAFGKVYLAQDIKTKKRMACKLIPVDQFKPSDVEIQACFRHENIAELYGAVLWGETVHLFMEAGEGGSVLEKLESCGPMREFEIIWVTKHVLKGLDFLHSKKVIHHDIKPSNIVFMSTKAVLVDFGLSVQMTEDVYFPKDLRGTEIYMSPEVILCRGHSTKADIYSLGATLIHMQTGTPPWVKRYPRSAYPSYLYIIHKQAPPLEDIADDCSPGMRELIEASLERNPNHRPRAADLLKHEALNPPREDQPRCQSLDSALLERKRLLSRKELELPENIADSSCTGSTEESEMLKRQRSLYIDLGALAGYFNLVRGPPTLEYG

[4] = molecular target: Bone morphogenetic protein receptor type-1A (Homo sapiens) (UniProt P36894); test: Inhibition of recombinant full length N-terminal GST-tagged human BMPR1A catalytic domain expressed in insect cells at 1 uM by FRET assay relative to control
Sequence of Bone morphogenetic protein receptor type-1A (Homo sapiens) (P36894 whole entry, the tested form may be a part): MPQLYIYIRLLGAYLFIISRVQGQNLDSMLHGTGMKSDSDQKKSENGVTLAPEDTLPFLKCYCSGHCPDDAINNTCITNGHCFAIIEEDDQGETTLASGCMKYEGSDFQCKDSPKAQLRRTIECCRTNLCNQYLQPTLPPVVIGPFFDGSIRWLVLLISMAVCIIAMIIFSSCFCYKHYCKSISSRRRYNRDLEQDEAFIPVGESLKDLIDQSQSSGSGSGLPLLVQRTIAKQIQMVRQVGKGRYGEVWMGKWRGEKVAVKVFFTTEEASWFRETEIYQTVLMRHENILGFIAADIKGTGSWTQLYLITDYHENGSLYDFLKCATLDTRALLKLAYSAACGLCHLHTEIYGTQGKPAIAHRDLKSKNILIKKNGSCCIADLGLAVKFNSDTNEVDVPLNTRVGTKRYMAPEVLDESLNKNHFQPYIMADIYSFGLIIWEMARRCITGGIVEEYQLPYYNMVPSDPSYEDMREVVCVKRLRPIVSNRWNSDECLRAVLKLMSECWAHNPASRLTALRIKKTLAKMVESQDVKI

[5] = molecular target: Activin receptor type-2B (Homo sapiens) (UniProt Q13705); test: Inhibition of recombinant GST-tagged human ACVR2B catalytic domain (185 to 488 residues) expressed in baculovirus expression system at 1 uM by FRET assay relative to control
[6] = molecular target: Tyrosine-protein kinase ITK/TSK (Homo sapiens) (UniProt Q08881); test: Inhibition of recombinant full length GST-tagged human ITK cytoplasmic domain (473 to end residues) expressed in baculovirus expression system at 1 uM by FRET relative to control
Sequence of Tyrosine-protein kinase ITK/TSK (Homo sapiens) (Q08881 whole entry, the tested form may be a part): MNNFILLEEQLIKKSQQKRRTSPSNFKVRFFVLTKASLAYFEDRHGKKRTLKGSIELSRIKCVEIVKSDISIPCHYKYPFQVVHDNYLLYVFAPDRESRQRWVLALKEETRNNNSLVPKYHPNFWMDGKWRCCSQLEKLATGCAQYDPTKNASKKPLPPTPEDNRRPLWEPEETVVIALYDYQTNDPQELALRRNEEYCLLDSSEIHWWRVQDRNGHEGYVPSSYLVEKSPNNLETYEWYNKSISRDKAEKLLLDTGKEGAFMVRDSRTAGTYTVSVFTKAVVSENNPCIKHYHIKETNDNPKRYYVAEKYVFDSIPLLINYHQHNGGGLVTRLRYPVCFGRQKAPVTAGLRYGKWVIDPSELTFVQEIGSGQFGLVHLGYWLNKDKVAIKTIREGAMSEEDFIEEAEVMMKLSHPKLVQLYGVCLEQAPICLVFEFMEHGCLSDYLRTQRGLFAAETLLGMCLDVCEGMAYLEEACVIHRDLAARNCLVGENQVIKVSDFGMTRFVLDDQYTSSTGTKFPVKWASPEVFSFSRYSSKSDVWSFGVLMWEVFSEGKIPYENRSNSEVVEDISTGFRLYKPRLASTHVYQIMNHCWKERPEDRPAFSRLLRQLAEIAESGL
How it was run: (§1)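 Single-concentration screen at 1 μM in Life Technologies SelectScreen, across a 220-kinase panel. Z′-LYTE format measures phosphorylation of a labeled peptide by FRET. Results are reported as percent inhibition.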

[7] = molecular target: G protein-coupled receptor kinase 3 (Homo sapiens) (UniProt P35626); test: Inhibition of recombinant full length GST-tagged human GRK3 expressed in baculovirus expression system at 1 uM by FRET relative to control; how it was run: as §1
Sequence of G protein-coupled receptor kinase 3 (Homo sapiens) (P35626 whole entry, the tested form may be a part): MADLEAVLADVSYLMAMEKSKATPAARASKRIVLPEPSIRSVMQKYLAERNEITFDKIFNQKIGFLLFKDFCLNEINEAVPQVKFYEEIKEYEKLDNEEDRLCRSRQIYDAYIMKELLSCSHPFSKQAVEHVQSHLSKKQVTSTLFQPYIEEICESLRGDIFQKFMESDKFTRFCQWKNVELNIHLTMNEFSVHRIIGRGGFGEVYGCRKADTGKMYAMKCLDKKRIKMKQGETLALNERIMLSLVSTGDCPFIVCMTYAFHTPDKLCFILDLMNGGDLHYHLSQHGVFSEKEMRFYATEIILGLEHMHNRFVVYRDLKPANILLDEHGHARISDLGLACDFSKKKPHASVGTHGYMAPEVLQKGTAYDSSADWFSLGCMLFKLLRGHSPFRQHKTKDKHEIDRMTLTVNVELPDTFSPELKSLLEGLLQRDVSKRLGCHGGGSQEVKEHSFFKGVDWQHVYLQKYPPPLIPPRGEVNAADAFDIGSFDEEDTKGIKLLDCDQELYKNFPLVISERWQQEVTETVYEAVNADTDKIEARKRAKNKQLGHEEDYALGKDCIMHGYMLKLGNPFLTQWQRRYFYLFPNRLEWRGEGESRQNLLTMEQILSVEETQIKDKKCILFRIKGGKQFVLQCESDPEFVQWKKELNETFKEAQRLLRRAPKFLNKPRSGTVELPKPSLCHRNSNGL

[8] = molecular target: Epidermal growth factor receptor (Homo sapiens) (UniProt P00533); test: Inhibition of recombinant GST-tagged human EGFR cytoplasmic domain (668 to 1210 residues) expressed in baculovirus expression system at 1 uM by FRET assay relative to control
How it was run: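 Part of a 220-kinase panel run at a single concentration of 1 μM. Z′-LYTE format: phosphorylation of a labelled peptide read by FRET. Values reported as percent inhibition.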

[9] = molecular target: Serine/threonine-protein kinase Nek6 (Homo sapiens) (UniProt Q9HC98); test: Inhibition of recombinant GST-tagged human NEK6 catalytic domain expressed in baculovirus expression system at 1 uM by FRET assay relative to control
Sequence of Serine/threonine-protein kinase Nek6 (Homo sapiens) (Q9HC98 whole entry, the tested form may be a part): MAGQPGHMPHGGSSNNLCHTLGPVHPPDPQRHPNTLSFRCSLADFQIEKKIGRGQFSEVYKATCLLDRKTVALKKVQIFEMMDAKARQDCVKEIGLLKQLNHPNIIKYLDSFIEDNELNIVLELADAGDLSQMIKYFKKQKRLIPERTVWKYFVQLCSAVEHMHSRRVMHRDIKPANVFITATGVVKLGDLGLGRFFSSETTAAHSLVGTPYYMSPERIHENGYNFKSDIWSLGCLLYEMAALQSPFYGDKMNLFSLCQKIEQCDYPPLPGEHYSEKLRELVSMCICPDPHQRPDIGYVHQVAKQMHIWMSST
How it was run: (§2)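 Single-point screen at 1 μM compound in a 220-kinase panel run by Life Technologies (SelectScreen). Z′-LYTE format: phosphorylation of a labeled peptide substrate read by FRET. Values are reported as percent inhibition.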

[10] = molecular target: MAP kinase-interacting serine/threonine-protein kinase 2 (Homo sapiens) (UniProt Q9HBH9); test: Inhibition of recombinant human N-terminal full length GST-tagged MKNK2 expressed in baculovirus at 1 uM by FRET assay relative to control
Sequence of MAP kinase-interacting serine/threonine-protein kinase 2 (Homo sapiens) (Q9HBH9 whole entry, looked up, the tested form may be a part): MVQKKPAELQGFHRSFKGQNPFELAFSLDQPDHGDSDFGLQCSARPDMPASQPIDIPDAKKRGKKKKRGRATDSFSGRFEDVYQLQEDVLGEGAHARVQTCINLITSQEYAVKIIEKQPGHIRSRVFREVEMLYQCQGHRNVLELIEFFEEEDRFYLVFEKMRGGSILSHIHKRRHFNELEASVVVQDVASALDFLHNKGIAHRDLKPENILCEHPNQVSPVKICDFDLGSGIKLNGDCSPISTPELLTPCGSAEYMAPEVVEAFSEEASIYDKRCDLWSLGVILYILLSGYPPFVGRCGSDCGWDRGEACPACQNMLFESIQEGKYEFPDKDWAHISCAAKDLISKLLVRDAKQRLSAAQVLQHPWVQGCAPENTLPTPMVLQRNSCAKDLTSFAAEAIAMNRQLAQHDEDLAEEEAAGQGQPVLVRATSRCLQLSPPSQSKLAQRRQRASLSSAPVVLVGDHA

[11] = molecular target: Serine/threonine-protein kinase TAO2 (Homo sapiens) (UniProt Q9UL54); test: Inhibition of recombinant GST-tagged human TAO2 catalytic domain (1 to 314 residues) expressed in baculovirus expression system at 1 uM by FRET assay relative to control; how it was run: as §2
TAK1/TAB1 (Homo sapiens) = TAK1/TAB1 (Homo sapiens) (UniProt Q15750+O43318); test: Inhibition of recombinant full length His-tagged human TAK1-TAB1 (437 to 504 residues) expressed in baculovirus expression system at 1 uM by FRET assay relative to control
[12] = molecular target: Rho-associated protein kinase 2 (Homo sapiens) (UniProt O75116); test: Inhibition of recombinant N-terminal GST-tagged human ROCK2 catalytic domain (1 to 552 residues) expressed in baculovirus expression system at 1 uM by FRET assay relative to control; how it was run: as §1
[13] = molecular target: High affinity nerve growth factor receptor (Homo sapiens, UniProt P04629); test: Inhibition of recombinant His-tagged human TrkA cytoplasmic domain (441 to 796 residues) expressed in baculovirus expression system by FRET assay
[14] = molecular target: Muscarinic acetylcholine receptor M2 (Homo sapiens) (UniProt P08172); test: Binding affinity to recombinant human M2 acetylcholine receptor at 10 uM relative to control
Sequence of Muscarinic acetylcholine receptor M2 (Homo sapiens) (P08172 whole entry): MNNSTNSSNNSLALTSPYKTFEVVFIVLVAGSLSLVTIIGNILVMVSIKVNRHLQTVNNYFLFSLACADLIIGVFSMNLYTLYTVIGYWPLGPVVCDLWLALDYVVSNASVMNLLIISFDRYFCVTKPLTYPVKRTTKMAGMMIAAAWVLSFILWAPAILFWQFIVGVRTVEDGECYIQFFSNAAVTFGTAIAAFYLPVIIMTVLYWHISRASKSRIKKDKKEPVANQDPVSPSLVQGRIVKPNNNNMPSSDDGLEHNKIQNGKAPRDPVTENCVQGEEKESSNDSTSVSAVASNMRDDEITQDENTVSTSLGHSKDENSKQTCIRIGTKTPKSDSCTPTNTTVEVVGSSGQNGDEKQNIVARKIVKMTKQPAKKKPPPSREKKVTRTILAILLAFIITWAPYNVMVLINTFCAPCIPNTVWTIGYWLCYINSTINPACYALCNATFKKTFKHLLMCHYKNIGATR
How it was run: (§3)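 Broad radioligand-binding and enzyme screening panel covering 42 targets (biogenic amine and neuropeptide receptors, ion channels, neurotransmitter transporters, acetylcholinesterase). Single test concentration of 10 μM. Results expressed as binding relative to control, with a hit defined as >50% of control.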

[15] = molecular target: Muscarinic acetylcholine receptor M3 (Homo sapiens) (UniProt P20309); test: Binding affinity to recombinant human M3 acetylcholine receptor at 10 uM relative to control; how it was run: as §3
[16] = molecular target: 5-hydroxytryptamine receptor 2A (Homo sapiens) (UniProt P28223); test: Binding affinity to 5HT2A receptor (unknown origin) receptor at 10 uM relative to control; how it was run: as §3
Sequence of 5-hydroxytryptamine receptor 2A (Homo sapiens) (P28223 whole entry): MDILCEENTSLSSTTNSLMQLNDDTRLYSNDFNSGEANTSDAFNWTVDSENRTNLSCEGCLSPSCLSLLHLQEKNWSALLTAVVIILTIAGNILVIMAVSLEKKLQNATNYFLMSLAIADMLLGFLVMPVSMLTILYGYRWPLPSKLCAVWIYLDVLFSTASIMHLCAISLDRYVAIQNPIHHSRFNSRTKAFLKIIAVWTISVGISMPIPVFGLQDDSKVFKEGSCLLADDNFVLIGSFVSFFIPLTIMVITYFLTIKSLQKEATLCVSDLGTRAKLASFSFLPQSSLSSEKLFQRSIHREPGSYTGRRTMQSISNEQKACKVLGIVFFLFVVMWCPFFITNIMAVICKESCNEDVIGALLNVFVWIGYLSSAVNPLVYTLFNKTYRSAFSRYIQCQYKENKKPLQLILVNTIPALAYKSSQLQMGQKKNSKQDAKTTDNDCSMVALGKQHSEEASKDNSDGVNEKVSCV

[17] = molecular target: Sodium-dependent noradrenaline transporter (Homo sapiens) (UniProt P23975); test: Binding affinity to recombinant human norepinephrine transporter at 10 uM relative to control; how it was run: as §3

**Q.** With `Nc1ncc(-c2cc([C@H]3[C@@H]4CN(C5COC5)C[C@@H]43)n(CC3CC3)n2)cc1C(F)(F)F` as the compound, how does the IC50 [1] read?
**A.** 144 nM

**Q.** What about the inhibition [2] of the same compound?
**A.** -0.8%

**Q.** What about the inhibition [3] of the same compound?
**A.** 3.4%

**Q.** And the inhibition [4]?
**A.** 1.5%

**Q.** And the inhibition [5]?
**A.** -2.1%

**Q.** What about the inhibition [6] of the same compound?
**A.** 0.8%

**Q.** What about the inhibition [7] of the same compound?
**A.** 0.5%

**Q.** What about the inhibition [8] of the same compound?
**A.** -1.1%

**Q.** And the inhibition [9]?
**A.** 0.3%

**Q.** What about the inhibition [10] of the same compound?
**A.** 0.9%

**Q.** What about the inhibition [11] of the same compound?
**A.** -3.9%

**Q.** What about the inhibition (TAK1/TAB1 (Homo sapiens)) of the same compound?
**A.** 42.1%

**Q.** What about the inhibition [12] of the same compound?
**A.** -7.5%

**Q.** And the IC50 [13]?
**A.** 383 nM

**Q.** What about the Activity [14] of the same compound?
**A.** > 50%

**Q.** What about the Activity [15] of the same compound?
**A.** > 50%

**Q.** What about the Activity [16] of the same compound?
**A.** > 50%

**Q.** What about the Activity [17] of the same compound?
**A.** > 50%

**Q.** Which IC50 [1] does the source give for `CC(C)n1nc(-c2cnc(N)c(OC(F)(F)F)c2)cc1[C@H]1[C@@H]2CN(C3COC3)C[C@@H]21` here?
**A.** 195 nM

**Q.** What about the inhibition [2] of the same compound?
**A.** -1.6%

**Q.** What about the inhibition [3] of the same compound?
**A.** 14.3%

**Q.** And the inhibition [4]?
**A.** -2.3%

**Q.** What about the inhibition [5] of the same compound?
**A.** -0.8%

**Q.** And the inhibition [6]?
**A.** 10.9%

**Q.** What about the inhibition [7] of the same compound?
**A.** -2.3%

**Q.** What about the inhibition [8] of the same compound?
**A.** -2%

**Q.** And the inhibition [9]?
**A.** 5.1%

**Q.** And the inhibition [10]?
**A.** 12.3%

**Q.** And the inhibition [11]?
**A.** 0.6%

**Q.** And the inhibition (TAK1/TAB1 (Homo sapiens))?
**A.** 35.6%

**Q.** And the inhibition [12]?
**A.** 7.2%

**Q.** What about the IC50 [13] of the same compound?
**A.** 1550 nM

**Q.** What about the Activity [14] of the same compound?
**A.** > 50%

**Q.** What about the Activity [15] of the same compound?
**A.** > 50%

**Q.** What about the Activity [16] of the same compound?
**A.** > 50%

**Q.** What about the Activity [17] of the same compound?
**A.** > 50%
